Source: PubChem
WT yeast gro inh: growth inhibition of WT yeast, mitochondrial fusion screen. inhibition, % at 10 µM. 190,000 tested, 2.1% active. AID 1362. mitochondrial fusion phenotypic screen, WT strain; in the data active = inhibition above about 58%; tested in S. cerevisiae
MT stabilizer: microtubule stabilization, imaging screen | HeLa tubulin immunostaining HCS, 24 h; share of cells brighter than vehicle mean+2SD | AID 2205 | 200,000 tested, 0.83% active | % tubulin-high responders, % at 10 µM;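 active = plate Z-score above 3 for both tubulin-high and condensed-nucleus cell shares, with cell loss under 80%, at 10 µM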;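 also: anti alpha tubulin signal scored within the nucleus-defined area of each cell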
b-catenin transl: modulators of beta-catenin nuclear translocation. AID 1665. 190,000 tested, 0.3% active. nuclear translocation activity, % at 5 µM. HeLa beta-catenin nuclear translocation, immunofluorescence imaging;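 active = nuclear translocation activity above 50% at 5 µM, with a well cell count of 50 or more; inconclusive = wells under 50 cells across six images, flagged as toxic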;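 also: per-cell ratio of nuclear to cytoplasmic median beta-catenin stain intensity; plate controls were DMSO negative control for no effect and GSK-3 inhibitor IX positive control for full effect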
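Read-out: Nuclear/cytoplasmic beta-catenin signal ratio, % activation | Assay system: Human HeLa cell line | Times: 24 h compound exposure at 37°C, 5% CO2 | Signal: Fluorescence imaging of beta-catenin antibody stain plus DAPI | Dosing: 5 µM primary, 0.02–20 µM confirmation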
KCC2 mod: KCC2 (human) Cl- transport modulation. KCC2 cells, thallium flux FluoZin-2 fluorescence. 190,000 tested, 2.2% active. B-score of Tl+ flux slope (higher = more flux/activation; lower = inhibition) at 10 µM. Q9H2X9;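 active = thallium flux slope and its plate-corrected score both differing from the plate sample mean at a set confidence after two filtering rounds, in either direction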;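 also: slope of fluorescence scaled to starting intensity during 10 to 20 s after thallium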
Pf gametocyte: P. falciparum stage V gametocyte viability inhibition | 150,000 tested, 0.065% active | P. falciparum stage V gametocytes, ATP luminescence, 24 h | inhibition, % at 10.9 µM | AID 743093;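 active = inhibition above the mean plus 3 SD of compounds within the control limits, set per campaign, cut at about 38% in these data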;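 also: 0% = DMSO wells and 100% = medium only without gametocytes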
KCC2 secondary: KCC2 (human) modulation, secondary assay; shares compounds with KCC2 mod; HEK293-KCC2, thallium flux, FluoZin2 fluorescence; stronger effect = higher value; normalised thallium flux (F/F0 slope) at 10 µM; 3,700 tested, 15% active; AID 1713;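 active = thallium flux slope above the same plate's solvent-only control mean plus 3 SD; inconclusive = the two replicate wells disagree; inactive = no significant difference from solvent-only control wells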
KCC2 bumet counter: thallium flux despite bumetanide block in KCC2 cells, secondary assay 3. shares compounds with KCC2 mod. HEK293-KCC2 + bumetanide/ouabain, thallium flux FluoZin2; stronger effect = higher value. normalized thallium flux at 10 µM. 3,700 tested, 49% active;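 active = thallium entry rate above the same plate's blocked-transporter control wells by more than 3 SD; inconclusive = the two repeat wells disagree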;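 also: raw slope of fluorescence over initial fluorescence between 10 and 20 s after thallium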
KCC2 sec2: KCC2 (human) modulation, second secondary assay | HEK293-KCC2, thallium flux FluoZin2 fluorescence; actives lie on both sides; F/F0 rise rate, 10–20 s post-thallium | normalized thallium flux at 10 µM | AID 1715 | 3,700 tested, 23% active | shares compounds with KCC2 mod;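 active = thallium flux slope more than 3 SD above or below the plate's solvent-only control mean, mostly below; inconclusive = the two repeat wells disagreed; inactive = no significant shift from solvent-only controls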;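 also: raw slope with 0.1% DMSO as baseline and bumetanide as block control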
HEK counter1: parental HEK flux effect, counter-screen; shares compounds with KCC2 mod; HEK293 parental cells, thallium flux FluoZin2, ouabain; baseline-ratio fluorescence slope, 10–20 s after thallium; thallium flux rate (normalised fluorescence) at 10 µM; 3,700 tested, 46% active;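 active = thallium flux rate significantly above the same plate's solvent-only control wells, beyond their mean plus 3 SD; inconclusive = the two replicate wells gave conflicting results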
KCC2 retest ouab: confirmation of human KCC2 modulators with ouabain. AID 1717. HEK293-KCC2, thallium flux FluoZin2 fluorescence; bidirectional: low = inhibitor, high = activator. raw Tl+ flux slope (below DMSO = inhibition, above = activation) at 10 µM. 3,700 tested, 48% active. shares compounds with KCC2 mod;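 active = thallium flux slope beyond 3 SD from same-plate DMSO control mean in most replicates, usually higher, sometimes lower; inconclusive = repeat tests gave conflicting results; inactive = no significant difference from controls in most replicates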;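 also: slope of initial-normalized fluorescence between seconds 10 and 20 after thallium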
HEK293 Tl flux2: acts in parental HEK cells, second KCC2 counter-screen; shares compounds with KCC2 mod; 3,700 tested, 33% active; HEK293 parental, thallium flux FluoZin-2 fluorescence slope; AID 1718; thallium flux slope at 10 µM;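 active = thallium flux slope above the same plate's solvent-control mean plus 3 SD in both duplicate wells; inconclusive = duplicate wells that disagreed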;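 also: run without ouabain in cells lacking the KCC2 cotransporter; slope of fluorescence scaled to its starting value between 10 and 20 s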
* marks the source's active call; other numbers are inactive results. Most compounds without a hit are left out; they make up all but 4% or so of the library.

How did CN(CC(=O)N1CC=C(c2ccccc2)CC1)S(=O)(=O)c1ccc2c(c1)c(=O)n(C)c(=O)n2C do in these assays?
WT yeast gro inh: 0; MT stabilizer: 2; KCC2 mod: -3.9*; KCC2 secondary: 0.011; KCC2 bumet counter: inconclusive; KCC2 sec2: 0.034; HEK counter1: 0.0081; KCC2 retest ouab: 0.023; HEK293 Tl flux2: 0.011

How did O=C(COC(=O)Cc1c(Cl)cccc1Cl)NCC1CCCO1 (stereo unspecified) do in these assays?
WT yeast gro inh: 12; MT stabilizer: 1; b-catenin transl: 0; KCC2 mod: -0.16; Pf gametocyte: -23

Results for CC(C)/C=C/CN1CCN(CCCc2ccccc2)C(CCO)C1 (stereo unspecified) ?
Pf gametocyte: 6

What do the screens show for `CC(CCc1ccccc1)NC(=O)/C=C/c1ccc(Cl)cc1` (stereo unspecified)?
WT yeast gro inh: 36; MT stabilizer: 3; KCC2 mod: -8.1*; Pf gametocyte: -13; KCC2 secondary: 0.0073; KCC2 bumet counter: 0.0056; KCC2 sec2: 0.027; HEK counter1: 0.0065; KCC2 retest ouab: 0.018; HEK293 Tl flux2: 0.0093

What do the screens show for `Cc1ccc(C(=O)Nc2c(C)cc(C)c3cccnc23)cc1`?
Pf gametocyte: -26

What do the screens show for `N#C/C(=C\c1cccs1)C(=O)NCc1ccccc1`?
WT yeast gro inh: -1; MT stabilizer: 3; b-catenin transl: 0; KCC2 mod: -0.062; Pf gametocyte: -4

What do the screens show for `COCC(C)NS(=O)(=O)c1ccc(NC(=O)c2ccccn2)cc1` (stereo unspecified)?
b-catenin transl: 0; KCC2 mod: 0.073; Pf gametocyte: -8

What do the screens show for `C/C(=N\NC(=S)NCc1ccccc1)c1ccco1`?
WT yeast gro inh: 32; MT stabilizer: 4; b-catenin transl: -2; KCC2 mod: 13*; Pf gametocyte: 17; KCC2 secondary: 0.012; KCC2 bumet counter: 0.019*; KCC2 sec2: 0.038; HEK counter1: inconclusive; KCC2 retest ouab: 0.029*; HEK293 Tl flux2: 0.012

Results for O=C(Cn1cnc2c(nnn2Cc2ccc(F)cc2)c1=O)N1CCN(c2ccccc2)CC1 ?
WT yeast gro inh: 3; MT stabilizer: 8; b-catenin transl: 0; KCC2 secondary: 0.0068; KCC2 bumet counter: 0.0044; KCC2 sec2: 0.024*; HEK counter1: 0.0076; KCC2 retest ouab: inconclusive; HEK293 Tl flux2: 0.011

What do the screens show for `Cc1cccc(/C=C2/S/C(=N/N=C3\CC4CCC3(C)C4(C)C)NC2=O)c1` (stereo unspecified)?
WT yeast gro inh: -6; MT stabilizer: 1; b-catenin transl: 0; KCC2 mod: 1.1

What do the screens show for `O=C(O)COCC(=O)N1CCN(C2c3ccccc3-c3ccccc32)CC1`?
b-catenin transl: 0; KCC2 mod: 1.3; Pf gametocyte: 2

Results for COc1ccc(C(=O)c2c(NC(C)=O)sc3c2CCN(C(=O)OC(C)(C)C)C3)cc1 ?
b-catenin transl: 1; KCC2 mod: -2.5; Pf gametocyte: -10
